ChEMBL document CHEMBL6134787, “Fexinidazole optimization: enhancing anti-leishmanial profile, metabolic stability and hERG safety” (RSC Med Chem, 2024)
pIC50: −log10 of the molar value. Calls of active or inactive are those of the source. The rule behind the calls is not given here.

system: Leishmania braziliensis; assay: Antileishmanial activity against wild type Leishmania braziliensis UA847 promastigotes […] assessed as inhibition of parasite growth incubated for 72 hrs by automatic microtiter plate reader analysis; assay type: functional, organism-based; settings: not given
Outline: (§1)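 Promastigotes were grown in Schneider's medium (4 mM glutamine, gentamicin, 10% heat-inactivated FBS, pH 6.9, 27 °C). Cells were seeded at 1.5 × 10^5/well and exposed to a concentration series for 72 h at 27 °C.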

Structure (SMILES)	pIC50
CSc1ccc(OC[C@@H]2Cn3cc([N+](=O)[O-])nc3O2)cc1	5.85
CSc1ccc(OC[C@H]2Cn3cc([N+](=O)[O-])nc3O2)cc1	5.85

system: Leishmania donovani; assay: Antileishmanial activity against wild type Leishmania donovani HU3 promastigotes […] assessed as inhibition of parasite growth incubated for 72 hrs by automatic microtiter plate reader analysis; assay type: functional, organism-based; settings: not given

Structure (SMILES)	pIC50
CSc1ccc(OC[C@@H]2Cn3cc([N+](=O)[O-])nc3O2)cc1	5.96
CSc1ccc(OC[C@H]2Cn3cc([N+](=O)[O-])nc3O2)cc1	5.96

target: hERG (KCNH2) (Homo sapiens, UniProt Q12809); assay: Inhibition of human ERG stably overexpressed in HEK293 cells assessed as remaining activity at 6 uM incubated for 30 mins by FLIPR assay; assay type: toxicity, cell-based; settings: HEK293 cells stably overexpressing hERG, read-out: Activity
Outline: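 HEK-293 cells stably expressing hERG, seeded at 60 000/well and grown 24 h. Compounds were added in DMSO (final 0.5%) and incubated 30 min in the dark. After 20 s baseline, Tl+ stimulus (3 mM) was added and fluorescence (ex 485/em 535 nm) recorded for 2.5 min.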

hERG (KCNH2), sequence (Q12809 whole entry): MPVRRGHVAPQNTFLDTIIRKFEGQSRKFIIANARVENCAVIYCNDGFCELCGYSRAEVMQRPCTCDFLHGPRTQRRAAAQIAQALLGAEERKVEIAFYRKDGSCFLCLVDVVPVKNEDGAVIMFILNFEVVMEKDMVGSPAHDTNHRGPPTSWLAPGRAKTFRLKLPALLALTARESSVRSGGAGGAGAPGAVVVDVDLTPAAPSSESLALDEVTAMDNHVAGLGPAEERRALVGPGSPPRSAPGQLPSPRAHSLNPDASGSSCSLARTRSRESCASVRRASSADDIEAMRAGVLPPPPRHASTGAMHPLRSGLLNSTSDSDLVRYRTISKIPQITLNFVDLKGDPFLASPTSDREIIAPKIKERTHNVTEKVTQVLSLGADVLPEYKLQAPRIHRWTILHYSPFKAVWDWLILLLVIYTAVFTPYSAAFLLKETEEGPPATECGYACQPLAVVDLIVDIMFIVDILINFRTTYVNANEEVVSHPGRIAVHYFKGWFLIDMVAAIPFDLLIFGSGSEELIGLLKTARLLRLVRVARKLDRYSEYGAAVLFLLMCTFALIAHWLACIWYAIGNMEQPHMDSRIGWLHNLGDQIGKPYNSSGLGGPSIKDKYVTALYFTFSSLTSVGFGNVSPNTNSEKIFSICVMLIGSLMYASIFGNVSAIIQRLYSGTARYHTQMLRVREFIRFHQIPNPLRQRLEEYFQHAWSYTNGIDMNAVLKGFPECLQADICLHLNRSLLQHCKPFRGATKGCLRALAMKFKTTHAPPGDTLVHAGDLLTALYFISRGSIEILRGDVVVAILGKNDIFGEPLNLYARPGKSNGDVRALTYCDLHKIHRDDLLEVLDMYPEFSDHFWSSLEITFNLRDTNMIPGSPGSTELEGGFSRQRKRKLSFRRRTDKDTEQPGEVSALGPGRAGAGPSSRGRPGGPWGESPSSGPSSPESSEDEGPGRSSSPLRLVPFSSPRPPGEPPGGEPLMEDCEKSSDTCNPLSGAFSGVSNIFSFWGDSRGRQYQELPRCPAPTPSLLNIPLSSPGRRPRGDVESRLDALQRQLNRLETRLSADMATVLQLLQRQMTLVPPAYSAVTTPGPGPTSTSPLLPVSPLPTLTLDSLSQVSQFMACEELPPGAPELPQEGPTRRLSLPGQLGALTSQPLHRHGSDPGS

Structure (SMILES)	activity at 0.5 h, 6 µM [%]
CSc1ccc(OC[C@@H]2Cn3cc([N+](=O)[O-])nc3O2)cc1	87
CSc1ccc(OC[C@H]2Cn3cc([N+](=O)[O-])nc3O2)cc1	46

system: Leishmania donovani; assay: Antileishmanial activity against miltefosine resistant Leishmania donovani HU3MILR40 amastigotes infected in mouse peritoneal macrophage assessed as inhibition of parasite growth at 1.5 uM incubated for 72 hrs by giemsa staining based analysis; assay type: functional, organism-based; settings: not given
Outline: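 Adherent mouse peritoneal macrophages on coverslips infected overnight with late-log HU3MILR40 promastigotes (40 parasites per macrophage), then exposed to compound at a single fixed concentration in DMEM + 10% FBS for 72 h at 37 °C. Giemsa-stained coverslips imaged at 1000×; amastigotes per 100 macrophages counted versus DMSO control; mean ± SD of three independent experiments, Student's t-test.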

Structure (SMILES)	Activity
CSc1ccc(OC[C@@H]2Cn3cc([N+](=O)[O-])nc3O2)cc1	Active

system: Leishmania amazonensis; assay: Antileishmanial activity against wild type Leishmania amazonensis LV78 promastigotes […] assessed as inhibition of parasite growth incubated for 72 hrs by automatic microtiter plate reader analysis; assay type: functional, organism-based; settings: not given; outline: as §1

Structure (SMILES)	pIC50
CSc1ccc(OC[C@@H]2Cn3cc([N+](=O)[O-])nc3O2)cc1	5.92
CSc1ccc(OC[C@H]2Cn3cc([N+](=O)[O-])nc3O2)cc1	5.72

target: Voltage-gated inwardly rectifying potassium channel KCNH2 (Homo sapiens, UniProt Q12809); assay: Inhibition of human ERG stably overexpressed in HEK293 cells incubated for 30 mins by FLIPR assay; assay type: toxicity, cell-based; settings: human, hek293, 0.5 h; time 30 min
Sequence (Q12809 whole entry): as above

Structure (SMILES)	IC25 [nM]
CSc1ccc(OC[C@@H]2Cn3cc([N+](=O)[O-])nc3O2)cc1	> 6200
CSc1ccc(OC[C@H]2Cn3cc([N+](=O)[O-])nc3O2)cc1	3100

system: Leishmania amazonensis; assay: Antileishmanial activity against wild type Leishmania amazonensis LV78 amastigotes infected in mouse peritoneal macrophage assessed as inhibition of parasite growth incubated for 72 hrs by giemsa staining based analysis; assay type: functional, organism-based; settings: not given
Outline: (§2)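 Mouse peritoneal macrophages (1 × 10^5/well on coverslips, DMEM + 10% heat-inactivated FBS, penicillin/streptomycin) adhered overnight at 37 °C, 5% CO2. They were infected overnight with late-log promastigotes at a 20:1 parasite:macrophage ratio. Cells were then treated with compound for 72 h at 37 °C and Giemsa-stained. Amastigotes per 100 macrophages were counted to derive IC50; mean ± SD of 3–4 independent experiments.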

Structure (SMILES)	pIC50
CSc1ccc(OC[C@@H]2Cn3cc([N+](=O)[O-])nc3O2)cc1	6.22
CSc1ccc(OC[C@H]2Cn3cc([N+](=O)[O-])nc3O2)cc1	6.15

system: not listed separately; assay: Selectivity ratio of IC50 for cytotoxicity against mouse peritoneal macrophage assessed as inhibition of cell growth to IC50 for antileishmanial activity against miltefosine resistant Leishmania donovani HU3MILR40 amastigotes infected in mouse peritoneal macrophage assessed as inhibition of parasite growth; assay type: toxicity, cell-based; settings: peritoneal macrophages, read-out: Ratio IC50

Structure (SMILES)	selectivity ratio
CSc1ccc(OC[C@@H]2Cn3cc([N+](=O)[O-])nc3O2)cc1	> 220
CSc1ccc(OC[C@H]2Cn3cc([N+](=O)[O-])nc3O2)cc1	> 143

system: not listed separately; assay: Hepatotoxicity against mouse TAMH cells assessed as cell viability at 7.8 to 125 uM incubated for 24 to 48 hrs by MTT assay; assay type: toxicity, cell-based; settings: dose lower 7.8 µM, time lower 24 hrs, dose upper 125 µM, time upper 48 hrs, read-out: Activity
Outline: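 TAMH mouse liver cells in FCS-free DMEM/F12 with 5% PANEXIN NTA, 10 mM nicotinamide and gentamicin. Seeded at 20 000/well and attached 24 h at 37 °C, 5% CO2. DMSO-diluted compounds were applied for 24 or 48 h. MTT was added for 4 h, formazan dissolved in DMSO and A570 read. Viability was background-corrected and expressed relative to DMSO controls; mean ± SD, ≥3 experiments.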

Structure (SMILES)	viability at up to 125 µM [%]
CSc1ccc(OC[C@@H]2Cn3cc([N+](=O)[O-])nc3O2)cc1	> 50
CSc1ccc(OC[C@H]2Cn3cc([N+](=O)[O-])nc3O2)cc1	> 50

system: Leishmania donovani; assay: Antileishmanial activity against miltefosine resistant Leishmania donovani HU3MILR40 amastigotes infected in mouse peritoneal macrophage assessed as inhibition of parasite growth incubated for 72 hrs by giemsa staining based analysis; assay type: functional, organism-based; settings: not given
Outline: (§3)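 Mouse peritoneal macrophages in DMEM + 10% heat-inactivated FBS, penicillin/streptomycin; 1 × 10^5 cells per well on coverslips, adhered overnight at 37 °C, 5% CO2, non-adherent cells washed off. Infected overnight with late-log promastigotes at parasite:macrophage 40:1. Compound exposure 72 h at 37 °C; Giemsa stain, amastigotes per 100 macrophages counted, IC50 derived; means ± SD of 3–4 independent experiments.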

Structure (SMILES)	pIC50
CSc1ccc(OC[C@@H]2Cn3cc([N+](=O)[O-])nc3O2)cc1	6.40
CSc1ccc(OC[C@H]2Cn3cc([N+](=O)[O-])nc3O2)cc1	6.22

system: Leishmania donovani; assay: Antileishmanial activity against miltefosine resistant Leishmania donovani HU3MILR40 promastigotes […] assessed as inhibition of parasite growth incubated for 72 hrs by automatic microtiter plate reader analysis; assay type: functional, organism-based; settings: not given
Outline: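 Promastigote (free parasite) assay: Schneider's Drosophila medium with 4 mM glutamine, 25 μg mL−1 gentamicin, 10% heat-inactivated FBS, pH 6.9, 27 °C. 1.5 × 10^5 promastigotes per well exposed to a concentration series for 72 h at 27 °C.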

Structure (SMILES)	pIC50
CSc1ccc(OC[C@@H]2Cn3cc([N+](=O)[O-])nc3O2)cc1	6.30
CSc1ccc(OC[C@H]2Cn3cc([N+](=O)[O-])nc3O2)cc1	6.40

system: not listed separately; assay: Cytotoxicity against mouse L929 cells assessed as inhibition of cell growth incubated for 72 hrs by MTS assay; assay type: toxicity, cell-based; settings: not given
Outline: (§4)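 Cells in DMEM + 10% heat-inactivated FBS with penicillin/streptomycin at 37 °C, 5% CO2. They were seeded at 1 × 10^4/well and incubated with a concentration series for 72 h at 37 °C. Viability was read by MTS/PMS assay at 490 nm and IC50 derived.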

Structure (SMILES)	IC50 at 72 h [nM]
CSc1ccc(OC[C@@H]2Cn3cc([N+](=O)[O-])nc3O2)cc1	> 92200
CSc1ccc(OC[C@H]2Cn3cc([N+](=O)[O-])nc3O2)cc1	> 100000

system: not listed separately; assay: Metabolic stability in rat liver S9 fraction assessed as compound remaining at 20 uM measured after 32 mins in presence of NADP and GSH by HPLC analysis; assay type: ADME, subcellular; settings: read-out: Stability
Outline: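 Rat liver S9 (final 4 mg/mL) in 50 mM phosphate pH 7.4 with NADPH-regenerating system (0.3 mM NADP+, 5.3 mM glucose-6-phosphate, G6PDH), 10 mM MgCl2 and 5 mM EDTA. Pre-warmed 10 min at 37 °C, then 20 μM compound and 5.5 μM GSH added. Samples taken at 0, 16 and 32 min were quenched in ice-cold acetonitrile. HPLC (254/280 nm) peak area was expressed relative to 0 min.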

Structure (SMILES)	remaining at 32 min, 20 µM [%]
CSc1ccc(OC[C@@H]2Cn3cc([N+](=O)[O-])nc3O2)cc1	97
CSc1ccc(OC[C@H]2Cn3cc([N+](=O)[O-])nc3O2)cc1	92.1

system: not listed separately; assay: Cytotoxicity against mouse peritoneal macrophage assessed as inhibition of cell growth incubated for 72 hrs by giemsa staining based analysis; assay type: toxicity; settings: peritoneal macrophages

Structure (SMILES)	IC50 at 72 h [nM]
CSc1ccc(OC[C@@H]2Cn3cc([N+](=O)[O-])nc3O2)cc1	> 88000
CSc1ccc(OC[C@H]2Cn3cc([N+](=O)[O-])nc3O2)cc1	> 86000

system: RAW264.7; assay: Cytotoxicity against mouse RAW264.7 cells assessed as inhibition of cell growth incubated for 72 hrs by MTS assay; assay type: functional, cell-based; settings: RAW264.7, 72 h; outline: as §4

Structure (SMILES)	pIC50
CSc1ccc(OC[C@@H]2Cn3cc([N+](=O)[O-])nc3O2)cc1	< 4.16
CSc1ccc(OC[C@H]2Cn3cc([N+](=O)[O-])nc3O2)cc1	< 4.02

system: Leishmania braziliensis; assay: Antileishmanial activity against wild type Leishmania braziliensis UA847 amastigotes infected in mouse peritoneal macrophage assessed as inhibition of parasite growth incubated for 72 hrs by giemsa staining based analysis; assay type: functional, organism-based; settings: not given; outline: as §2

Structure (SMILES)	pIC50
CSc1ccc(OC[C@@H]2Cn3cc([N+](=O)[O-])nc3O2)cc1	6.30
CSc1ccc(OC[C@H]2Cn3cc([N+](=O)[O-])nc3O2)cc1	6.00

system: Leishmania major; assay: Antileishmanial activity against wild type Leishmania major FV1 promastigotes […] assessed as inhibition of parasite growth incubated for 72 hrs by automatic microtiter plate reader analysis; assay type: functional, organism-based; settings: not given; outline: as §1

Structure (SMILES)	pIC50
CSc1ccc(OC[C@@H]2Cn3cc([N+](=O)[O-])nc3O2)cc1	5.51
CSc1ccc(OC[C@H]2Cn3cc([N+](=O)[O-])nc3O2)cc1	5.24

system: not listed separately; assay: Metabolic stability in rat liver microsome assessed as compound remaining at 20 uM measured after 32 mins in presence of NADP and GSH by HPLC analysis; assay type: ADME; settings: liver microsomes, read-out: Stability
Outline: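 Rat liver microsomes (final 2 mg/mL) in 50 mM phosphate pH 7.4 with 0.3 mM NADP+, 5.3 mM glucose-6-phosphate, G6PDH, 10 mM MgCl2 and 5 mM EDTA. 20 μM compound added at 37 °C. Aliquots at 0, 16 and 32 min were quenched in ice-cold acetonitrile and centrifuged. HPLC peak area at 254/280 nm was expressed relative to 0 min.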

Structure (SMILES)	remaining at 32 min, 20 µM [%]
CSc1ccc(OC[C@@H]2Cn3cc([N+](=O)[O-])nc3O2)cc1	67.5
CSc1ccc(OC[C@H]2Cn3cc([N+](=O)[O-])nc3O2)cc1	64.7

system: Leishmania donovani; assay: Antileishmanial activity against wild type Leishmania donovani HU3 amastigotes infected in mouse peritoneal macrophage assessed as inhibition of parasite growth incubated for 72 hrs by giemsa staining based analysis; assay type: functional, organism-based; settings: not given; outline: as §3

Structure (SMILES)	pIC50
CSc1ccc(OC[C@@H]2Cn3cc([N+](=O)[O-])nc3O2)cc1	6.40
CSc1ccc(OC[C@H]2Cn3cc([N+](=O)[O-])nc3O2)cc1	6.40
